Shown are actives, neighbours in structure and some others; about 10% of the full set was active somewhere.
Lmaj promast: inhibitors of Leishmania major promastigote growth. Leishmania major promastigotes, resazurin fluorescence viability. inhibition, % at 10 µM. actives 9% (n = 200,000); in the data active = inhibition above about 50%;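 note: promastigotes grown with compound for 44 hours at 28 °C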
WT yeast gro inh: growth inhibition of WT yeast, mitochondrial fusion screen; AID 1362; inhibition, % at 10 µM; actives 2.1% (n = 190,000); mitochondrial fusion phenotypic screen, WT strain; in the data active = inhibition above about 58%; tested in S. cerevisiae
PMI act satM6P: PMI (human) activation, high substrate | P34949 | coupled PMI enzyme assay, resazurin fluorescence, 20 min; active compounds read high; 1 = untreated enzyme, 0 = substrate-free blank | activation factor at 20 µM | actives 0.34% (n = 190,000) | AID 1216;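 active = activation factor of 2 or more at 20 µM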
Target sequence (P34949 whole entry, looked up): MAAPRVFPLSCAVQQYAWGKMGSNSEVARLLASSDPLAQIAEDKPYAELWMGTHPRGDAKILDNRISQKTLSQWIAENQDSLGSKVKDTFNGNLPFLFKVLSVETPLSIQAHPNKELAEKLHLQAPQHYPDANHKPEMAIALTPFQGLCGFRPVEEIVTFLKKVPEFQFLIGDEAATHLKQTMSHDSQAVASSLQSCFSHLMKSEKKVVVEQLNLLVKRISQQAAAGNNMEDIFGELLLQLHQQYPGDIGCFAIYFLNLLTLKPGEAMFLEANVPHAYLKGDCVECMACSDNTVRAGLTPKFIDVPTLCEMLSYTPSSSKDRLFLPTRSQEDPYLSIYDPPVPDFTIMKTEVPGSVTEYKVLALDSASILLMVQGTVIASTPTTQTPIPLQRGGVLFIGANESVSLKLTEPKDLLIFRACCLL
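Test system: human phosphomannose isomerase with PGI, G6PDH, diaphorase coupling enzymes; Amount: PMI at 15 ng/mL final; Reagent: Mannose-6-phosphate 1.0 mM (near-saturating) plus 0.22 mM NADP+; Timing: 20 min, room temperature; Technique: resorufin fluorescence at Ex 544/Em 590 nm; Dosing: 20 µM single dose.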
Diaphorase act: activates diaphorase or chemically reduces, flagging diaphorase assay artifacts; Diaphorase/resazurin coupled assay, resorufin fluorescence, 16 min; active compounds read high; 1 = vehicle wells, 0 = NADH-free wells; activation factor at 20 µM; actives 0.005% (n = 190,000); AID 1229;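 active = diaphorase activity raised at least twofold by the compound at 20 µM; inactive = activation factor below 2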
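System – purified diaphorase enzyme from Clostridium kluyveri · Input – enzyme 0.07 U/mL final · Also added – final NADH 0.114 mM, resazurin 0.1 mM · Measured by – fluorescence of resorufin, 544 nm excitation, 590 nm emission · Timing – 16 min enzyme reaction, ambient temperature · Measure – resorufin increase flagging diaphorase activators or reducers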
PMI activator: increases human mannose-6-phosphate isomerase activity; P34949; purified human PMI, coupled resazurin fluorescence, 20 min; active compounds read high; 1 = vehicle control, 0 substrate-free wells; activation factor at 20 µM; actives 0.005% (n = 190,000);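 active = activation factor of 2 or more at 20 µM, relative to plate controls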
Of the large screens only hits and unclear results are named; the others gave an inactive call.

CC(=O)Nc1ccc(/C(C)=N/Nc2nc(N3CCOCC3)nc(N3CCOCC3)n2)cc1	none
Cc1cccc(C)c1NC(=S)N1CCCN(Cc2ccc(F)cc2)C1	Lmaj promast 73.1
Nc1nc2c(nc(SCc3ccccc3Br)n2C2OC(CO)C(O)C2O)c(=O)[nH]1 (centres undefined)	none
Oc1c(C(Nc2nccs2)c2ccc(C(F)(F)F)cc2)ccc2cccnc12 (centres undefined)	Lmaj promast 100
COc1ccc(-n2c(-c3ccc(Br)cc3)c[n+]3c2SC(C)C3)cc1 (centres undefined)	Lmaj promast 100.1
S=c1[nH]nc(C2CC2c2ccc(Cl)cc2)n1-c1ccc(Cl)cc1 (centres undefined)	WT yeast gro inh 76
O=S(=O)([N-]c1nc2ccccc2nc1-[n+]1ccc(-c2ccncc2)cc1)c1ccccc1	none
Cc1ccccc1CN(CC(=O)Nc1cccc([N+](=O)[O-])c1)S(=O)(=O)c1ccc(Cl)cc1	Lmaj promast 100
Cc1occc1C(=O)NNC(=S)NCc1ccccc1	none
CCN(CC)S(=O)(=O)c1cc(NC(=O)c2cc(-c3ccccn3)nc3ccccc23)ccc1C	Lmaj promast 53
Cc1ccc(C(C(=O)NC2CCCCC2)N(C(=O)CCCC(=O)Nc2ccccn2)c2ccc3c(c2)OCCO3)cc1 (centres undefined)	Lmaj promast 68
Cc1ccc(-c2[nH]ncc2/C=C(\C#N)C(=O)NC2CCCCC2)cc1	none
O=S(=O)(c1ccc(F)cc1)N1CCC(N2CCCCCC2)CC1	Lmaj promast 98
Cn1c(=S)ccc2ccccc21	PMI act satM6P 2.3
CC(/C=N\NC(=O)CN1CCN(S(=O)(=O)c2ccc(C)cc2)CC1)=C\c1ccccc1	none
COc1ccc(NC(=O)C(NC(=O)c2ccc(=O)[nH]c2)c2ccc(C)cc2)cc1 (centres undefined)	none
CC(C)(C)NC(=O)NC(=O)COC(=O)Cc1coc2ccc3ccccc3c12	WT yeast gro inh 70.2
CCOC(=O)C1(CCOc2ccccc2)CCN(Cc2ccc(COC)o2)CC1	Lmaj promast 66
COc1ccc(C[C@H]2CN3C(=NC[C@H]3Cc3ccccc3)N2CCNC(=O)CCC2CCCCC2)cc1	Lmaj promast 76
CCOc1cc(/C=N/NS(=O)(=O)c2ccccc2)ccc1OS(=O)(=O)c1ccc(C)cc1	none
OCCNCCNCc1ccccc1OCc1ccccc1	none
CN1C(=S)SC(C)(C)C1N(O)C(=O)Nc1ccc(Cl)cc1 (centres undefined)	none
C[C@@H](CN1C2=NC[C@H](Cc3ccccc3)N2C[C@H]1Cc1ccc(O)cc1)NC(=O)CCC1CCCCC1	none
O=C(/C=C/c1ccccc1)NC1CC2CCC1C2 (centres undefined)	Lmaj promast 53
CCOC(=O)c1cnc2c(Cl)cc(Cl)cc2c1NCCOCCO	Lmaj promast 96
O=C1CC(Cc2ccccc2)C(=O)N1CCc1ccc2c(c1)OCO2 (centres undefined)	Lmaj promast 100.2
NNC(=O)Nc1cccc(C(F)(F)F)c1	none
FC(F)(F)c1cc(-c2ccccc2)nc(NCc2cccs2)n1	WT yeast gro inh 70.2
Cc1csc(NC(=O)c2nn(C)c(C)c2[N+](=O)[O-])n1	none
C1CCC(c2nn3c(-c4n[nH]c5c4CCC5)nnc3s2)CC1	none
COCCN=c1scc(-c2cccs2)n1/N=C/c1ccc(O)c(O)c1O	none
CCCCc1nnc(NC(=O)C(C)Sc2nc(O)c(Cc3ccccc3)c(=O)[nH]2)s1 (centres undefined)	none
Cc1ccccc1N1C(=O)c2cccc([N+](=O)[O-])c2C1=O	none
COc1ccc2[nH]c(=O)c(CN(CCN3CCCC3)C(=O)Nc3ccccc3Cl)cc2c1	none (no result: Lmaj promast)
CCOc1ccc(C2C([N+](=O)[O-])=C(C)N(C)C(=O)N2C)cc1OC (centres undefined)	Lmaj promast 56
COCCN=c1scc(-c2ccccc2)n1/N=C/c1c[nH]c2ccccc12	WT yeast gro inh 79
CCCN(CCC)C(=S)NC(=O)c1ccc(Cl)cc1Cl	none (no result: WT yeast gro inh)
CCOC(=O)c1ccc(NC(=S)NCCCN2CCCCC2)cc1	none
O=C(NCCN1CCOCC1)c1ccc2c(c1)N(Cc1cccc(F)c1)C(=O)c1ccccc1S2	Lmaj promast 100.0
CCCCCCCC[n+]1c(C)n(-c2ccccc2)c2ccc(NC(C)=O)cc21	Lmaj promast 98.6
Cn1cnnc1Sc1ccc(/C=C/C(=O)c2ccc(O)cc2)cc1[N+](=O)[O-]	Lmaj promast 100
CC(CCc1ccc(O)cc1)NC1C2CC3CC(C2)CC1C3 (centres undefined)	Lmaj promast 71
O=C1C(C2=C(O)c3ccccc3C2=O)=Nc2ccccc21	Lmaj promast 100
Cc1nn(-c2cc(N3CCCCC3)ccc2[N+](=O)[O-])c(=O)c2ccccc12	none
O=c1cc(-c2ccc(C3CCCCC3)cc2)[nH][nH]1	WT yeast gro inh 69
COc1ccc(-c2csc(CCN3N=C(C)CC3=O)n2)cc1	PMI act satM6P 2.1
CCOc1cc(/C=N/O)ccc1OS(=O)(=O)c1ccc(C)cc1	none
Fc1ccc(C(c2ccc(F)cc2)N2CCN(C/C=C/c3ccccc3)CC2)cc1	Lmaj promast 52.6, WT yeast gro inh 81.7
COc1ccccc1CNS(=O)(=O)c1c(C)[nH]c(=O)[nH]c1=O	none
CCOC(=O)N1CCC(Nc2c(N3CCN(c4cc(Cl)ccc4C)CC3)c(=O)c2=O)CC1	none
CCN(CC(=O)Nc1ccc(C)c(F)c1)CC(=O)NC(C)(C)C	none
CC(C)NC(=O)CCCc1c[nH]c2ccccc12	none
CC(=O)N1N=C2/C(=C/c3ccccc3)CCCC2C1c1ccccc1 (centres undefined)	Lmaj promast 97
C(=C\c1ccccc1)/CN1CCN(C(c2ccccc2)c2ccccc2)CC1	WT yeast gro inh 69.9
COc1ccccc1N(C)S(=O)(=O)c1ccc(C(=O)OC(C)C(=O)NCc2ccc3c(c2)OCO3)cc1 (centres undefined)	Lmaj promast 98
CCCCOC(=O)c1ccc(NC(=O)CSC2=Nc3ccccc3C3CC=NN23)cc1 (centres undefined)	Lmaj promast 99.1
COc1ccc(NC(=S)NC2CCN(Cc3ccccc3)CC2)cc1OC	none
CCOC(=O)C1CCN(c2nc(-c3ccc(C)cc3)nc3ccccc23)CC1	WT yeast gro inh 71
O=C1/C(=C/c2cccnc2)SC(=S)N1C1CCS(=O)(=O)C1 (centres undefined)	Lmaj promast 92
Cc1cc(C)cc(-n2c(C)cc(C(=S)N3CCOCC3)c2C)c1	Lmaj promast 55

High-throughput results deposited in PubChem by several laboratories.
